Columns and labels:
[1] = biological target: T1, Bromodomain-containing protein 4 (Homo sapiens, UniProt O60885); test: Binding affinity to human N-terminal His6-tagged BRD4 BD1-BD2 (K57 to K550 residues) after 1 hr using alexa-647 conjugated probe by TR-FRET assay
MX1 = test: Antiproliferative activity against human MX1 cells after 72 hrs by Cell Titer Glo assay; type: functional, cell-based; conditions: MX1, 72 h
[2] = biological target: T1, Bromodomain-containing protein 4; test: Inhibition of BRD4 in human H1299 cells assessed as decrease in HPV LCR-E2-EP400-mediated transcriptional repression after 24 hrs by Bright-Glo luciferase reporter gene assay; type: cell-based
Liver [3] = test: Unbound intrinsic clearance in human liver microsomes at 10 uM preincubated for 5 mins followed by NADPH addition measured after 60 mins by HPLC-UV-MS analysis; type: ADME, microsome; conditions: 1 h
Liver [4] = test: Unbound intrinsic clearance in mouse liver microsomes; type: ADME, microsome
Summary of the method: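 Liver microsome stability is expressed as unbound intrinsic clearance, Cl_int,u, in L/hr/kg. Dextromethorphan served as the in-house low-clearance reference control and verapamil as the high-clearance reference control.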

Liver [5] = test: Unbound intrinsic clearance in rat liver microsomes at 10 uM preincubated for 5 mins followed by NADPH addition measured after 60 mins by HPLC-UV-MS analysis; type: ADME, microsome; conditions: 1 h
[6] = Permeability in MDCK cells; type: ADME, cell-based, Canis lupus familiaris; conditions: dog, read-out: permeability

SMILES	Ki [1]	EC50 (MX1)	EC50 [2]	CL free (Liver [3])	CL free (Liver [4])	CL free (Liver [5])	Papp [6]
Cc1cc(-c2ccccc2Oc2ccccc2)c[nH]c1=O	1700 nM	2400 nM	2300 nM				
CC(=O)Nc1ccc(Oc2ccccc2)c(-c2cn(C)c(=O)c3[nH]ccc23)c1	9.8 nM	46 nM	26 nM	113 mL/min/kg	3500 mL/min/kg	767 mL/min/kg	28 ×10⁻⁶ cm/s
Cn1cc(-c2ccccc2Oc2ccccc2)cc(N)c1=O	3000 nM	> 5000 nM	8500 nM				
Cn1cc(-c2cc(NS(=O)(=O)CC(F)(F)F)ccc2Oc2ccccc2)c2cc[nH]c2c1=O	4.4 nM	31 nM	22 nM	46.7 mL/min/kg	650 mL/min/kg	1270 mL/min/kg	16 ×10⁻⁶ cm/s
CCS(=O)(=O)Nc1ccc(Oc2ccc(C(F)(F)F)cc2)c(-c2cn(C)c(=O)c3[nH]ccc23)c1	9 nM	30 nM	65 nM	128 mL/min/kg	2830 mL/min/kg	583 mL/min/kg	11 ×10⁻⁶ cm/s
CCNC(=O)c1ccc(Oc2ccccc2)c(-c2cn(C)c(=O)c3[nH]ccc23)c1	32 nM	130 nM	70 nM	68.3 mL/min/kg	717 mL/min/kg	4000 mL/min/kg	30 ×10⁻⁶ cm/s
CCS(=O)(=O)Nc1ccc(Oc2c(F)cc(F)cc2F)c(-c2cn(C)c(=O)c3[nH]ccc23)c1	12 nM	7.9 nM	19 nM	102 mL/min/kg	900 mL/min/kg	233 mL/min/kg	21 ×10⁻⁶ cm/s
Cn1cc(-c2ccccc2Oc2ccccc2)c2cc[nH]c2c1=O	48 nM	550 nM	480 nM	1670 mL/min/kg	93300 mL/min/kg	40000 mL/min/kg	31 ×10⁻⁶ cm/s
CCS(=O)(=O)Nc1ccc(OC2CCN(C)CC2)c(-c2cn(C)c(=O)c3[nH]ccc23)c1	430 nM	210 nM	880 nM	< 28.3 mL/min/kg	< 85 mL/min/kg	80 mL/min/kg	0.55 ×10⁻⁶ cm/s
CCS(=O)(=O)Nc1ccc(Oc2ccccc2)c(-c2cn(C)c(=O)c3[nH]ccc23)c1	1.5 nM	14 nM	8.1 nM	< 45 mL/min/kg	917 mL/min/kg	3330 mL/min/kg	22 ×10⁻⁶ cm/s
CCS(=O)(=O)Nc1ccc(Oc2ccc(Cl)cc2)c(-c2cn(C)c(=O)c3[nH]ccc23)c1	3.4 nM	22 nM	17 nM	< 96.7 mL/min/kg	900 mL/min/kg	200 mL/min/kg	21 ×10⁻⁶ cm/s
CCS(=O)(=O)Nc1ccc(Oc2cncnc2)c(-c2cn(C)c(=O)c3[nH]ccc23)c1	32 nM	130 nM	170 nM	< 33.3 mL/min/kg	233 mL/min/kg	48.3 mL/min/kg	1 ×10⁻⁶ cm/s
COc1ccc2c(c1)[C@]13CCCC[C@@H]1[C@H](C2)N(C)CC3 [DEXTROMETHORPHAN]				123 mL/min/kg			
Cn1cc(-c2cc(C(N)=O)ccc2Oc2ccccc2)c2cc[nH]c2c1=O	14 nM	120 nM	71 nM	48.3 mL/min/kg	450 mL/min/kg	550 mL/min/kg	14 ×10⁻⁶ cm/s
Cn1cc(-c2cc(NS(C)(=O)=O)ccc2OC2CCOCC2)c2cc[nH]c2c1=O	68 nM	72 nM	90 nM	< 30 mL/min/kg	< 90 mL/min/kg	233 mL/min/kg	1.7 ×10⁻⁶ cm/s
Cn1cc(-c2cc(NS(C)(=O)=O)ccc2OC2CCCCC2)c2cc[nH]c2c1=O	3.7 nM	14 nM	18 nM	450 mL/min/kg	3670 mL/min/kg	1600 mL/min/kg	23 ×10⁻⁶ cm/s

SMILES	Ki [1]	EC50 (MX1)	EC50 [2]	CL free (Liver [3])	CL free (Liver [4])	CL free (Liver [5])	Papp [6]
Cn1cc(-c2cc(NS(C)(=O)=O)ccc2Oc2ccc(F)cc2Cl)c2cc[nH]c2c1=O	3.1 nM	27 nM	35 nM	233 mL/min/kg	850 mL/min/kg	317 mL/min/kg	11 ×10⁻⁶ cm/s
CCS(=O)(=O)Nc1ccc(Oc2ccc(C#N)cc2)c(-c2cn(C)c(=O)c3[nH]ccc23)c1	9.4 nM	17 nM	48 nM	41.7 mL/min/kg	< 108 mL/min/kg	81.7 mL/min/kg	11 ×10⁻⁶ cm/s
Cn1cc(-c2cc(NS(C)(=O)=O)ccc2Oc2cccnc2)c2cc[nH]c2c1=O	6.3 nM	34 nM	67 nM	86.7 mL/min/kg	533 mL/min/kg	350 mL/min/kg	3 ×10⁻⁶ cm/s
CCS(=O)(=O)Nc1ccc(OCC(C)(C)C)c(-c2cn(C)c(=O)c3[nH]ccc23)c1	38 nM	77 nM	79 nM	283 mL/min/kg	1030 mL/min/kg	433 mL/min/kg	43 ×10⁻⁶ cm/s
Cn1cc(-c2cc(NS(C)(=O)=O)ccc2Oc2ccccc2C(F)(F)F)c2cc[nH]c2c1=O	6.4 nM	83 nM	76 nM	533 mL/min/kg	1350 mL/min/kg	250 mL/min/kg	7.8 ×10⁻⁶ cm/s
Cn1cc(-c2cc(NS(C)(=O)=O)ccc2OC2CCC(F)(F)CC2)c2cc[nH]c2c1=O	19 nM	19 nM	20 nM	< 38.3 mL/min/kg	717 mL/min/kg	200 mL/min/kg	12 ×10⁻⁶ cm/s
Cn1cc(-c2cc(S(N)(=O)=O)ccc2Oc2ccccc2)c2cc[nH]c2c1=O	3.6 nM	56 nM	39 nM	< 43.3 mL/min/kg	517 mL/min/kg	1320 mL/min/kg	22 ×10⁻⁶ cm/s
COCCc1ccc(OCC(O)CNC(C)C)cc1 (configuration not stated) [METOPROLOL]							36 ×10⁻⁶ cm/s
Cn1cc(-c2cc(NS(C)(=O)=O)ccc2OCc2ccccc2)c2cc[nH]c2c1=O	68 nM	110 nM	120 nM	122 mL/min/kg	900 mL/min/kg	567 mL/min/kg	24 ×10⁻⁶ cm/s
Cn1cc(-c2cc(NS(C)(=O)=O)cnc2Oc2ccccc2)c2cc[nH]c2c1=O	4.1 nM	46 nM	88 nM	63.3 mL/min/kg	< 93.3 mL/min/kg	600 mL/min/kg	6 ×10⁻⁶ cm/s
CCS(=O)(=O)Nc1ccc(OC2CCC(N(C)C)CC2)c(-c2cn(C)c(=O)c3[nH]ccc23)c1 (configuration not stated)	26 nM	86 nM	270 nM	< 26.7 mL/min/kg	125 mL/min/kg	< 45 mL/min/kg	2.7 ×10⁻⁶ cm/s
Cc1sc2c(c1C)C(c1ccc(Cl)cc1)=N[C@@H](CC(=O)OC(C)(C)C)c1nnc(C)n1-2		254 nM					
CN(C)S(=O)(=O)Nc1ccc(Oc2ccccc2)c(-c2cn(C)c(=O)c3[nH]ccc23)c1	2.9 nM	65 nM	43 nM	233 mL/min/kg	2330 mL/min/kg	4000 mL/min/kg	19 ×10⁻⁶ cm/s
Cn1cc(-c2ccccc2Oc2ccccc2)ccc1=O	890 nM	4800 nM	4100 nM				
Cn1cc(-c2cc(S(C)(=O)=O)ccc2Oc2ccccc2)c2cc[nH]c2c1=O	5.8 nM	52 nM	50 nM	91.7 mL/min/kg	383 mL/min/kg	1080 mL/min/kg	24 ×10⁻⁶ cm/s

— ChEMBL document CHEMBL4017535 (J Med Chem, 2017)
